# In ChEMBL document CHEMBL4689842, “EUbOPEN Chemogenomics Library wave 1” (2021):
# System: HEK-293T
# Assay: Multiplex assay against HEK293T;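 on Population Tubulin-Different-Phenotype (%): share of the cells with healthy nuclei that show this phenotype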
# Format: toxicity, cell-based
# Settings: human
# In short: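 Imaging took place on a CQ1 microscope at 37°C and 5% CO2 once compound had been added to live cells stained at seeding with Hoechst33342, BioTracker Green Microtubule Cytoskeleton Dye, MitoTracker Red and Annexin V Alexa Fluor 680. CellPathfinder machine-learning gating classed cells as Hoechst high-intensity objects or normal cells, classed normal cells as having healthy, pyknosed or fragmented nuclei, and classed pyknosed cells as mitotic or apoptotic. Tubulin, mitochondrial-mass and membrane-permeability phenotypes are per cents of the healthy-nucleus cells.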
# [1] = 12 h, 1 µM, compound concentration 1 uM, replicate 1
# [2] = 12 h, 1 µM, compound concentration 1 uM, replicate 2
# [3] = 12 h, 10 µM, compound concentration 10 uM, replicate 1
# [4] = 12 h, 10 µM, compound concentration 10 uM, replicate 2
# [5] = 24 h, 1 µM, compound concentration 1 uM, replicate 1
# [6] = 24 h, 1 µM, compound concentration 1 uM, replicate 2
# [7] = 24 h, 10 µM, compound concentration 10 uM, replicate 1
# [8] = 24 h, 10 µM, compound concentration 10 uM, replicate 2
# [9] = 48 h, 1 µM, compound concentration 1 uM, replicate 1
# [10] = 48 h, 1 µM, compound concentration 1 uM, replicate 2
# [11] = 48 h, 10 µM, compound concentration 10 uM, replicate 1
# [12] = 48 h, 10 µM, compound concentration 10 uM, replicate 2
structure (smiles),measurement,setting,value
O=C(Cc1ccc(-c2ccc(OCCN3CCOCC3)cc2)cn1)NCc1ccccc1 [TIRBANIBULIN],Population Apoptotic (%),[1],34%
same,Population Fragmented Nuclei (%),[1],17%
same,Population Healthy Nuclei (%),[1],21%
same,Population Hoechst High Intensity Objects (%),[1],12%
same,Population Membrane Permeable-Phenotype (%),[1],0%
same,Population Mitochondria Different-Phenotype (%),[1],58%
same,Population Mitotic Cells (%),[1],65%
same,Population Normal (%),[1],87%
same,Population Pyknosed Nuclei (%),[1],61%
same,Population Tubulin-Different-Phenotype (%),[1],2%
same,Total Cell Count,[1],193
same,Population Apoptotic (%),[2],16%
same,Population Fragmented Nuclei (%),[2],8%
same,Population Healthy Nuclei (%),[2],30%
same,Population Hoechst High Intensity Objects (%),[2],2%
same,Population Membrane Permeable-Phenotype (%),[2],10%
same,Population Mitochondria Different-Phenotype (%),[2],23%
same,Population Mitotic Cells (%),[2],83%
same,Population Normal (%),[2],97%
same,Population Pyknosed Nuclei (%),[2],60%
same,Population Tubulin-Different-Phenotype (%),[2],11%
same,Total Cell Count,[2],231
same,Population Apoptotic (%),[3],52%
same,Population Fragmented Nuclei (%),[3],20%
same,Population Healthy Nuclei (%),[3],21%
same,Population Hoechst High Intensity Objects (%),[3],18%
same,Population Membrane Permeable-Phenotype (%),[3],0%
same,Population Mitochondria Different-Phenotype (%),[3],79%
same,Population Mitotic Cells (%),[3],47%
same,Population Normal (%),[3],81%
same,Population Pyknosed Nuclei (%),[3],58%
same,Population Tubulin-Different-Phenotype (%),[3],27%
same,Total Cell Count,[3],169
same,Population Apoptotic (%),[4],17%
same,Population Fragmented Nuclei (%),[4],5%
same,Population Healthy Nuclei (%),[4],28%
same,Population Hoechst High Intensity Objects (%),[4],5%
same,Population Membrane Permeable-Phenotype (%),[4],2%
same,Population Mitochondria Different-Phenotype (%),[4],23%
same,Population Mitotic Cells (%),[4],82%
same,Population Normal (%),[4],95%
same,Population Pyknosed Nuclei (%),[4],66%
same,Population Tubulin-Different-Phenotype (%),[4],6%
same,Total Cell Count,[4],160
same,Population Apoptotic (%),[5],39%
same,Population Fragmented Nuclei (%),[5],17%
same,Population Healthy Nuclei (%),[5],21%
same,Population Hoechst High Intensity Objects (%),[5],14%
same,Population Membrane Permeable-Phenotype (%),[5],2%
same,Population Mitochondria Different-Phenotype (%),[5],37%
same,Population Mitotic Cells (%),[5],60%
same,Population Normal (%),[5],85%
same,Population Pyknosed Nuclei (%),[5],61%
same,Population Tubulin-Different-Phenotype (%),[5],5%
same,Total Cell Count,[5],194
same,Population Apoptotic (%),[6],27%
same,Population Fragmented Nuclei (%),[6],6%
same,Population Healthy Nuclei (%),[6],29%
same,Population Hoechst High Intensity Objects (%),[6],2%
same,Population Membrane Permeable-Phenotype (%),[6],6%
same,Population Mitochondria Different-Phenotype (%),[6],25%
same,Population Mitotic Cells (%),[6],72%
same,Population Normal (%),[6],97%
same,Population Pyknosed Nuclei (%),[6],63%
same,Population Tubulin-Different-Phenotype (%),[6],33%
same,Total Cell Count,[6],207
same,Population Apoptotic (%),[7],54%
same,Population Fragmented Nuclei (%),[7],21%
same,Population Healthy Nuclei (%),[7],16%
same,Population Hoechst High Intensity Objects (%),[7],17%
same,Population Membrane Permeable-Phenotype (%),[7],0%
same,Population Mitochondria Different-Phenotype (%),[7],82%
same,Population Mitotic Cells (%),[7],45%
same,Population Normal (%),[7],82%
same,Population Pyknosed Nuclei (%),[7],62%
same,Population Tubulin-Different-Phenotype (%),[7],17%
same,Total Cell Count,[7],168
same,Population Apoptotic (%),[8],22%
same,Population Fragmented Nuclei (%),[8],5%
same,Population Healthy Nuclei (%),[8],25%
same,Population Hoechst High Intensity Objects (%),[8],5%
same,Population Membrane Permeable-Phenotype (%),[8],7%
same,Population Mitochondria Different-Phenotype (%),[8],23%
same,Population Mitotic Cells (%),[8],77%
same,Population Normal (%),[8],94%
same,Population Pyknosed Nuclei (%),[8],68%
same,Population Tubulin-Different-Phenotype (%),[8],18%
same,Total Cell Count,[8],160
same,Population Apoptotic (%),[9],56%
same,Population Fragmented Nuclei (%),[9],25%
same,Population Healthy Nuclei (%),[9],23%
same,Population Hoechst High Intensity Objects (%),[9],16%
same,Population Membrane Permeable-Phenotype (%),[9],5%
same,Population Mitochondria Different-Phenotype (%),[9],45%
same,Population Mitotic Cells (%),[9],43%
same,Population Normal (%),[9],83%
same,Population Pyknosed Nuclei (%),[9],50%
same,Population Tubulin-Different-Phenotype (%),[9],24%
same,Total Cell Count,[9],187
same,Population Apoptotic (%),[10],40%
same,Population Fragmented Nuclei (%),[10],12%
same,Population Healthy Nuclei (%),[10],43%
same,Population Hoechst High Intensity Objects (%),[10],4%
same,Population Membrane Permeable-Phenotype (%),[10],12%
same,Population Mitochondria Different-Phenotype (%),[10],25%
same,Population Mitotic Cells (%),[10],60%
same,Population Normal (%),[10],95%
same,Population Pyknosed Nuclei (%),[10],44%
same,Population Tubulin-Different-Phenotype (%),[10],50%
same,Total Cell Count,[10],213
same,Population Apoptotic (%),[11],56%
same,Population Fragmented Nuclei (%),[11],29%
same,Population Healthy Nuclei (%),[11],13%
same,Population Hoechst High Intensity Objects (%),[11],17%
same,Population Membrane Permeable-Phenotype (%),[11],0%
same,Population Mitochondria Different-Phenotype (%),[11],66%
same,Population Mitotic Cells (%),[11],44%
same,Population Normal (%),[11],82%
same,Population Pyknosed Nuclei (%),[11],56%
same,Population Tubulin-Different-Phenotype (%),[11],11%
same,Total Cell Count,[11],160
same,Population Apoptotic (%),[12],36%
same,Population Fragmented Nuclei (%),[12],7%
same,Population Healthy Nuclei (%),[12],39%
same,Population Hoechst High Intensity Objects (%),[12],4%
same,Population Membrane Permeable-Phenotype (%),[12],9%
same,Population Mitochondria Different-Phenotype (%),[12],23%
same,Population Mitotic Cells (%),[12],63%
same,Population Normal (%),[12],95%
same,Population Pyknosed Nuclei (%),[12],52%
same,Population Tubulin-Different-Phenotype (%),[12],20%
same,Total Cell Count,[12],145
